According to ChEMBL document CHEMBL2157987, “Benzimidazole bearing oxadiazole and triazolo-thiadiazoles nucleus: design and synthesis as anticancer agents” (2012):

How the values were obtained:
Assay type in all cases: functional
RPMI-8226 = assay: Cytotoxicity against human RPMI8226 cells after 48 hrs by SRB assay; conditions: RPMI-8226, 48 h
Method in brief: (§1)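 Five-dose NCI-60 panel screen: cells grown in RPMI 1640 with 5% FBS and 2 mM L-glutamine, preincubated 24 h at 37 °C, 5% CO2. Five 10-fold dilutions, 0.01–100 µM, applied for 48 h. Fixed with cold TCA (10% final), stained with 0.4% SRB, absorbance read at 515 nm. GI50, TGI and LC50 were taken from log concentration versus % growth curves using time-zero plates.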

M14 = assay: Cytotoxicity against human M14 cells after 48 hrs by SRB assay; conditions: M14, 48 h; method in brief: as §1
SK-MEL-28 = assay: Cytotoxicity against human SK-MEL-28 cells after 48 hrs by SRB assay; conditions: SK-MEL-28, 48 h; method in brief: as §1
UACC-62 = assay: Cytotoxicity against human UACC62 cells after 48 hrs by SRB assay; conditions: UACC-62, 48 h
Method in brief: (§2)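 Cells were grown in RPMI 1640 with 5% FBS and 2 mM L-glutamine, then held 24 h at 37 °C and 5% CO2 before dosing. TCA-fixed time-zero plates were kept. Compound was dissolved in DMSO and given at five 10-fold dilutions for 48 h. Cells were fixed with cold TCA (10% final), stained with 0.4% SRB and read at 515 nm. GI50, TGI and LC50 came from Ti/Tz/control growth formulas.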

A549 = assay: Cytotoxicity against human A549 cells after 48 hrs by SRB assay; conditions: A549, 48 h; method in brief: as §1
SK-MEL-5 = assay: Cytotoxicity against human SK-MEL-5 cells after 48 hrs by SRB assay; conditions: SK-MEL-5, 48 h; method in brief: as §1
Hs-578T = assay: Cytotoxicity against human Hs578T cells after 48 hrs by SRB assay; method in brief: as §1
MOLT-4 = assay: Cytotoxicity against human MOLT4 cells after 48 hrs by SRB assay; conditions: MOLT-4, 48 h; method in brief: as §1
MDA-MB-231 = assay: Cytotoxicity against human MDA-MB-231 cells after 48 hrs by SRB assay; conditions: MDA-MB-231, 48 h; method in brief: as §1
HL-60(TB) = assay: Cytotoxicity against human HL-60(TB) cells after 48 hrs by SRB assay; conditions: HL-60, 48 h
Method in brief: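 Human tumour line grown in RPMI 1640 with 5% FBS and 2 mM L-glutamine. Cells were plated and held 24 h at 37 °C/5% CO2 before dosing, and time-zero plates were TCA-fixed. Five 10-fold concentrations (0.01–100 µM) were added from DMSO stock and incubated 48 h. Cells were TCA-fixed, stained with 0.4% SRB and read at 515 nm. Values were calculated from growth curves relative to time-zero and control.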

CCRF-CEM = assay: Cytotoxicity against human CCRF-CEM cells after 48 hrs by SRB assay; method in brief: as §1
BT-549 = assay: Cytotoxicity against human BT549 cells after 48 hrs by SRB assay; conditions: BT-549, 48 h; method in brief: as §1
SNB-19 = assay: Cytotoxicity against human SNB19 cells after 48 hrs by SRB assay; conditions: SNB-19, 48 h; method in brief: as §2
SN12C = assay: Cytotoxicity against human SN12C cells after 48 hrs by SRB assay; method in brief: as §2
ACHN = assay: Cytotoxicity against human ACHN cells after 48 hrs by SRB assay; method in brief: as §1
OVCAR-4 = assay: Cytotoxicity against human OVCAR4 cells after 48 hrs by SRB assay; conditions: OVCAR-4, 48 h; method in brief: as §1
PC-3 = assay: Cytotoxicity against human PC3 cells after 48 hrs by SRB assay; conditions: PC-3, 48 h; method in brief: as §1
OVCAR-8 = assay: Cytotoxicity against human OVCAR8 cells after 48 hrs by SRB assay; conditions: OVCAR-8, 48 h; method in brief: as §1
NCI-H23 = assay: Cytotoxicity against human NCI-H23 cells after 48 hrs by SRB assay; conditions: NCI-H23, 48 h; method in brief: as §1
U-251 = assay: Cytotoxicity against human U251 cells after 48 hrs by SRB assay; conditions: U-251, 48 h; method in brief: as §2
[1] = read-out: LC50 (the source's name)
[2] = read-out: pLC50 (the source's name) (converted)

Nc1cc(Br)c(-c2nnc(CCC(=O)c3nc4ccccc4[nH]3)o2)c(Br)c1
77.6 µM: TGI (OVCAR-4; read-out: pTGI (converted))
36.3 µM: TGI (NCI-H23; read-out: pTGI (converted))
17.4 µM: GI50 (M14)
3.24 µM: GI50 (NCI-H23)
31.6 µM: TGI (Hs-578T; read-out: pTGI (converted))
6.76 µM: GI50 (BT-549)
3.72 µM: GI50 (Hs-578T)
14.1 µM: GI50 (SK-MEL-5)
31.7 µM: TGI (Hs-578T; read-out: TGI)
36.4 µM: TGI (NCI-H23; read-out: TGI)
4.9 µM: GI50 (MOLT-4)
20 µM: GI50 (SNB-19)
29.5 µM: GI50 (SN12C)
79 µM: TGI (SK-MEL-28; read-out: TGI)
3.47 µM: GI50 (HL-60(TB)) | GI50 (U-251)
47.9 µM: GI50 (ACHN)
21.4 µM: GI50 (OVCAR-8)
55.5 µM: TGI (M14; read-out: TGI)
78.2 µM: TGI (OVCAR-4; read-out: TGI)
79.4 µM: TGI (SK-MEL-28; read-out: pTGI (converted))
86.8 µM: TGI (MDA-MB-231; read-out: TGI)
4.17 µM: GI50 (RPMI-8226)
> 100 µM: CC50 (RPMI-8226; [1]) | TGI (RPMI-8226; read-out: TGI) | CC50 (RPMI-8226; [2]) | TGI (RPMI-8226; read-out: pTGI) | CC50 (M14; [1]) | CC50 (M14; [2]) | CC50 (SK-MEL-28; [1]) | CC50 (SK-MEL-28; [2]) | CC50 (UACC-62; [1]) | TGI (UACC-62; read-out: TGI) | CC50 (UACC-62; [2]) | TGI (UACC-62; read-out: pTGI) | CC50 (A549; [1]) | TGI (A549; read-out: TGI) | CC50 (A549; [2]) | TGI (A549; read-out: pTGI) | CC50 (SK-MEL-5; [1]) | TGI (SK-MEL-5; read-out: TGI) | CC50 (SK-MEL-5; [2]) | TGI (SK-MEL-5; read-out: pTGI) | CC50 (Hs-578T; [1]) | CC50 (Hs-578T; [2]) | CC50 (MOLT-4; [1]) | TGI (MOLT-4; read-out: TGI) | CC50 (MOLT-4; [2]) | TGI (MOLT-4; read-out: pTGI) | LC50 (MDA-MB-231; read-out: LC50) | LC50 (MDA-MB-231; read-out: pLC50 (converted)) | CC50 (HL-60(TB); [1]) | TGI (HL-60(TB); read-out: TGI) | CC50 (HL-60(TB); [2]) | TGI (HL-60(TB); read-out: pTGI) | CC50 (CCRF-CEM; [1]) | TGI (CCRF-CEM; read-out: TGI) | CC50 (CCRF-CEM; [2]) | TGI (CCRF-CEM; read-out: pTGI) | CC50 (BT-549; [1]) | TGI (BT-549; read-out: TGI) | CC50 (BT-549; [2]) | TGI (BT-549; read-out: pTGI) | CC50 (SNB-19; [1]) | TGI (SNB-19; read-out: TGI) | CC50 (SNB-19; [2]) | TGI (SNB-19; read-out: pTGI) | CC50 (SN12C; [1]) | TGI (SN12C; read-out: TGI) | CC50 (SN12C; [2]) | TGI (SN12C; read-out: pTGI) | LC50 (ACHN; read-out: LC50) | TGI (ACHN; read-out: TGI) | LC50 (ACHN; read-out: pLC50 (converted)) | TGI (ACHN; read-out: pTGI) | LC50 (OVCAR-4; read-out: LC50) | LC50 (OVCAR-4; read-out: pLC50 (converted)) | LC50 (concentration killing 50% of cells) (PC-3; read-out: LC50) | TGI (PC-3; read-out: TGI) | LC50 (concentration killing 50% of cells) (PC-3; read-out: pLC50 (converted)) | TGI (PC-3; read-out: pTGI) | CC50 (OVCAR-8; [1]) | TGI (OVCAR-8; read-out: TGI) | CC50 (OVCAR-8; [2]) | TGI (OVCAR-8; read-out: pTGI) | CC50 (NCI-H23; [1]) | CC50 (NCI-H23; [2]) | CC50 (U-251; [1]) | TGI (U-251; read-out: TGI) | CC50 (U-251; [2]) | TGI (U-251; read-out: pTGI)
87.1 µM: TGI (MDA-MB-231; read-out: pTGI (converted))
55 µM: TGI (M14; read-out: pTGI (converted))
3.8 µM: GI50 (CCRF-CEM)
5.37 µM: GI50 (UACC-62)
10.2 µM: GI50 (MDA-MB-231)
27.5 µM: GI50 (A549)
6.31 µM: GI50 (SK-MEL-28)
5.5 µM: GI50 (OVCAR-4)
3.09 µM: GI50 (PC-3)
